Data as given in PMC4883002 (Environmental science & technology, 2016).
Structures can show the parent of a compound that is named as a salt.

Experiments:
[1] = molecular target: human serum albumin (HSA) Site I (Homo sapiens, UniProt P02768); assay: Displacement of the Site I-selective fluorescent probe DNSA from HSA; type: binding; details: for Site I binding (DNSA displacement), result in words: 10 µM HSA, 20 µM DNSA, pH 7.4, 25°C, numeric EC50 values only in Figures 4-6; for fluorescence of the site I probe, DNSA: at higher concentrations of ligand
How it was run: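 Fatty acid- and globulin-free HSA in 0.1 M potassium phosphate, pH 7.4, with DNSA probe and increasing ligand concentrations (DMSO stocks; final DMSO <0.8% v/v; DMSO-only controls). Fluorescence read after 5 min at 25°C, ex 350/em 460 nm. Triplicates, each averaging six readings, as % of control.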

human serum albumin = details: HSA binding, previously published; cited from earlier work
HSA [2] = details: cited from earlier work
HSA [3] = details: cited from earlier work; remark: listed apart in the source

human serum albumin (HSA) Site I, sequence (P02768 25-609): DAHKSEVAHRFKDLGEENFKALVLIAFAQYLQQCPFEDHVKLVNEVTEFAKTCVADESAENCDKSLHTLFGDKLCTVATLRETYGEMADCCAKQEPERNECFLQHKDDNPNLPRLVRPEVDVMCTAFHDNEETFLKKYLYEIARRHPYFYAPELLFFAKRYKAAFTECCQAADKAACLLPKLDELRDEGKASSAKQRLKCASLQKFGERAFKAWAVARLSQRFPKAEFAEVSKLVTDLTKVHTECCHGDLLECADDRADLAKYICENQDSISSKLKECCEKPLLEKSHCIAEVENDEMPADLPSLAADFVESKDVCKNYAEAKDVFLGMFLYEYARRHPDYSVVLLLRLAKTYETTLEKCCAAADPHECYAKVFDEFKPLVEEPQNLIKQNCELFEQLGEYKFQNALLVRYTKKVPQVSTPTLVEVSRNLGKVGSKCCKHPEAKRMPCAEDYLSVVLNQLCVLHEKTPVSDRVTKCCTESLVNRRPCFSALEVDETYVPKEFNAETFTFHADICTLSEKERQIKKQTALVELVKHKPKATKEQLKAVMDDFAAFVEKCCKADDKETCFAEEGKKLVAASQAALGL

Row | SMILES | Site I binding (DNSA displacement), result in words [1] | binding to Site II (HSA [3]) | binding to Sudlow Site I (HSA [3]) | other results
1 | O=S(=O)(O)Oc1ccc(-c2ccc(Cl)c(Cl)c2)cc1Cl [4’-PCB 35 sulfate] | lack of interaction | – | – | fluorescence of the site I probe, DNSA [1]: increased
2 | O=C(O)c1ccccc1Nc1cccc(C(F)(F)F)c1 [flufenamic acid] | – | – | – | Ka (human serum albumin): 156000 M⁻¹
3 | Oc1ccc(-c2cc(Cl)ccc2Cl)cc1 [4’-OH-PCB 9] | no significant binding | – | – | –
4 | O=S(=O)(O)Oc1ccc(-c2ccc(Cl)c(Cl)c2)c(Cl)c1 [4’-PCB 33 sulfate] | – | – | – | fluorescence of the site I probe, DNSA [1]: increased
5 | Oc1ccc(-c2ccc(Cl)cc2)cc1 [4’-OH-PCB 3] | significant binding | – | – | –
6 | Clc1cc(Cl)c(-c2cc(Cl)c(Cl)cc2Cl)cc1Cl [PCB 153] | – | no binding | bound with high affinity | HSA binding site (HSA [2]): bound to a single site of HSA, Sudlow Site II
7 | O=S(=O)(O)Oc1ccc(-c2ccc(Cl)cc2)cc1 [4’-PCB 3 sulfate] | significant binding | – | – | –
8 | Clc1ccc(-c2cc(Cl)c(Cl)c(Cl)c2)cc1Cl [compound 126] | – | no binding | bound with high affinity | –
9 | Clc1ccc(-c2cc(Cl)c(Cl)cc2Cl)cc1Cl [PCB 118] | – | no binding | bound with high affinity | –
10 | O=S(=O)(O)Oc1ccc(-c2ccc(Cl)c(Cl)c2)cc1 [4’-PCB 12 sulfate] | no significant binding | – | – | –
